In ChEMBL document CHEMBL1124748, “Preparation of triazolo[1,5-c]pyrimidines as potential antiasthma agents” (J Med Chem, 1990):

System: not listed separately
Test: Antiasthmatic activity against the immunoglobulin E (IgE) antigen using the human basophil asthma model.
Type: functional
Summary of the method: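 Leukocytes washed and resuspended in pH 7.4 buffer (25 mM PIPES, 110 mM NaCl, 5 mM KCl, 0.6 mM CaCl2, 1.0 mM MgCl2, 0.03% HSA). Cells preincubated with drug 10 min at 37 °C, then incubated 1 h at 37 °C with shaking. Histamine in HClO4-treated supernatants measured fluorometrically against lysed-cell totals. Triplicates, controls sextuplicate. IC50 from linear regression of percent release.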

IC50 [µM] | SMILES
3.7 | Nc1nc2ccnc(-c3cccc(Br)c3)n2n1
51.8 | CC(=O)Nc1nc2c(C)cnc(-c3cccc(NS(=O)(=O)c4ccc(C)cc4)c3)n2n1
1 | Nc1nc2ccnc(-c3cccc(C(Cl)Cl)c3)n2n1
3.8 | Nc1nc2ccnc(-c3cccc([N+](=O)[O-])c3)n2n1
3.5 | CN(C)C(=O)c1cccc(-c2nccc3nc(N)nn23)c1
3.4 | Nc1nc2ccnc(-c3cccc(OC(F)F)c3)n2n1
1.6 | CC(=O)Nc1nc2ccnc(-c3cccc(NS(=O)(=O)c4ccc(C)cc4)c3)n2n1
1.5 | Cc1ccc(S(=O)(=O)Nc2cccc(-c3nccc4nc(N)nn34)c2)cc1
4.3 | Nc1nc2ccnc(-c3cccc(Cl)c3)n2n1
5.5 | Cc1cccc(-c2nccc3nc(N)nn23)c1
12.6 | C#Cc1cccc(-c2nccc3nc(N)nn23)c1
18 | Nc1nc2ccnc(-c3ccncc3)n2n1
11.5 | CCOC(=O)c1cccc(-c2nccc3nc(N)nn23)c1
8.7 | Cc1cnc(-c2cccc([N+](=O)[O-])c2)n2nc(N)nc12
0.7 | Nc1nc2ccnc(-c3cc(C(F)(F)F)cc(C(F)(F)F)c3)n2n1
20 | CC(=O)Nc1nc2ccnc(-c3cccc(C(F)(F)F)c3)n2n1
5.6 | Nc1nc2ccnc(-c3cc[n+]([O-])cc3)n2n1
14 | Nc1nc2ccnc(-c3cccnc3)n2n1
11 | CC(=O)Nc1nc2c(C)cnc(-c3cccc([N+](=O)[O-])c3)n2n1
5.6 | Cc1cnc(-c2cccc(C(F)(F)F)c2)n2nc(N)nc12
10.2 | CNc1nc2ccnc(-c3cccc(C(F)(F)F)c3)n2n1
9.3 | OC(CCl)CNc1nc2ccnc(-c3cccc(C(F)(F)F)c3)n2n1 (stereo unspecified)
31.3 | Nc1nc2ccnc(-c3ccc(F)cc3)n2n1
2.5 | Cc1cnccc1-c1nccc2nc(N)nn12
1000 | O=C(O)c1cc(=O)c2c(OCC(O)COc3cccc4oc(C(=O)O)cc(=O)c34)cccc2o1 [CROMOLYN SODIUM]
16.5 | CCOC(=O)c1ccc(-c2nccc3nc(N)nn23)cc1
0.7 | Nc1nc2ccnc(-c3cccc(C=O)c3)n2n1
2.2 | Nc1nc2ccnc(-c3cccc(C(F)(F)F)c3)n2n1

SMILES | IC50 [µM]
Cn1c(=O)c2nc[nH]c2n(C)c1=O.O [THEOPHYLLINE] | 309

System: not listed separately
Test: Antiasthmatic activity against the immunoglobulin E (IgE) antigen using the human basophil asthma model; I = Inactive at 48 uM; call rule not given here
Type: functional

IC50 | SMILES
Not Active | Nc1nc2ccnc(-c3ccccc3)n2n1
Not Active | Cc1cc2nc(N)nn2c(-c2ccc(C(F)(F)F)cc2)n1
Not Active | Cc1cnc(-c2ccc(C(F)(F)F)cc2)n2nc(N)nc12
Not Active | CC(=O)Nc1nc2ccnc(-c3cccc([N+](=O)[O-])c3)n2n1
Not Active | Cc1cnc(-c2cccc([N+](=O)[O-])c2)n2nc(Cl)nc12
Not Active | Nc1nc2ccnc(-c3cc(Cl)cc(Cl)c3)n2n1
Not Active | CCCc1cc2nc(N)nn2c(-c2cccc(C(F)(F)F)c2)n1
Not Active | Nc1nc2ccnc(-c3ccc[n+]([O-])c3)n2n1
Not Active | Nc1nc2ccnc(Cc3cccc(C(F)(F)F)c3)n2n1
Not Active | Nc1nc2ccnc(-c3cccc(F)c3)n2n1
Not Active | Cc1cnc(-c2cccc(N)c2)n2nc(N)nc12
Not Active | Nc1nc2cc(C(F)(F)F)nc(-c3cccc(C(F)(F)F)c3)n2n1
Not Active | Nc1nc2ccnc(-c3ccccn3)n2n1
Not Active | Nc1nc2ccnc(-c3cccc(CO)c3)n2n1
Not Active | Cc1cccnc1-c1nccc2nc(N)nn12
Not Active | CCOC(=O)CNc1nc2ccnc(-c3cccc(C(F)(F)F)c3)n2n1
Not Active | Cc1cnc(-c2ccccc2)n2nc(N)nc12

IC50 | SMILES
Not Active | CC(=O)Nc1nc2c(C)cnc(-c3cccc(N)c3)n2n1
Not Active | CN(C)c1nc2ccnc(-c3cccc(C(F)(F)F)c3)n2n1
Not Active | Nc1nc2ccnc(-c3cccc(C(=O)O)c3)n2n1
Not Active | Cc1cc2nc(N)nn2c(-c2cccc(C(F)(F)F)c2)n1
Not Active | C[n+]1cccc(-c2nccc3nc(N)nn23)c1.[I-]
Not Active | Nc1nc2ccnc(-c3cccs3)n2n1
Not Active | CC(=O)N(C)c1nc2ccnc(-c3cccc(C(F)(F)F)c3)n2n1
Not Active | CCOC(=O)CN(C(C)=O)c1nc2ccnc(-c3cccc(C(F)(F)F)c3)n2n1
Not Active | CNc1cccc(-c2ncc(C)c3nc(NC)nn23)c1
Not Active | CN(C)/C=N/c1nc2ccnc(-c3cccc(C(F)(F)F)c3)n2n1
Not Active | Nc1nc2ccnc(-c3ccc(C(F)(F)F)cc3)n2n1
Not Active | Cc1ccc(S(=O)(=O)Nc2cccc(-c3ncc(C)c4nc(N)nn34)c2)cc1
Not Active | Cc1cnc(-c2cccc([N+](=O)[O-])c2)n2nc(N3CCOCC3)nc12
Not Active | CCCc1c(C)nc(-c2cccc(C(F)(F)F)c2)n2nc(N)nc12
Not Active | FC(F)(F)c1cccc(-c2nccc3nc(NCC4CO4)nn23)c1 (stereo unspecified)
Not Active | Nc1nc2ccnc(-c3ccccc3F)n2n1
Not Active | FC(F)(F)c1cccc(-c2nccc3ncnn23)c1

System: Mus musculus
Test: Effective dose (ip) evaluated by Passive cutaneous anaphylaxis test (PCA) by injecting IgE serum intradermally in mice

SMILES | ED50 [mg/kg]
Nc1nc2ccnc(-c3cccc(Br)c3)n2n1 | 142
Nc1nc2ccnc(-c3cccc(OC(F)F)c3)n2n1 | 138
Nc1nc2ccnc(Cc3cccc(C(F)(F)F)c3)n2n1 | 178
Cn1c(=O)c2nc[nH]c2n(C)c1=O.O [THEOPHYLLINE] | 140
Nc1nc2ccnc(-c3ccncc3)n2n1 | 14
Nc1nc2ccnc(-c3ccc(F)cc3)n2n1 | 178
Nc1nc2ccnc(-c3cccc(C(F)(F)F)c3)n2n1 | 166
Nc1nc2ccnc(-c3ccccc3F)n2n1 | 218
